Experiment [1] addresses HIV-1 RT-associated RNase H (Human immunodeficiency virus type 1 group M subtype B, UniProt P04585). Kind of experiment: RNase H activity on fluorescent RNA/DNA hybrid, HIV-1 RT. In kind it is biochemical. As to conditions: for IC50: IC50 HIV-1 RT; for IC50 / IC50 HIV-1 RT: RNase H activity, triplicate assays. The essentials:
(§1)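 RNase H cleavage of a fluorescent RNA/DNA hybrid was measured with recombinant E. coli-expressed RT (wild-type p66/p51 for HIV-1; same expression system for HIV-2). Test compound, from a 20 mM DMSO stock, was tested in 2-fold dilutions from 100 μM to […]. Fluorescence was read every 40 s over 30 min. Rates came from the linear portion of the curves, and dose–response curves were fitted. Assays were run in triplicate.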

For experiment [2], the target named is T1, E.coli RNase HI (Escherichia coli, UniProt P0A7Y4).
T1 sequence (P0A7Y4 1-155): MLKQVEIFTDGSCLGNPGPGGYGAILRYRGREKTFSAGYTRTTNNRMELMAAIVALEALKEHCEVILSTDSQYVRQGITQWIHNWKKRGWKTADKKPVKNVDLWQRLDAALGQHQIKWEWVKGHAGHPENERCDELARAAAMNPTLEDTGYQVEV
Kind of experiment: RNase H activity on fluorescent RNA/DNA hybrid, E.coli RNase H. The format is biochemical. Particulars: for IC50: IC50 E.c. Rnase H.

Experiment [3] has as its target T2, human RNase H (Homo sapiens, UniProt O60930).
T2 sequence (O60930 1-286): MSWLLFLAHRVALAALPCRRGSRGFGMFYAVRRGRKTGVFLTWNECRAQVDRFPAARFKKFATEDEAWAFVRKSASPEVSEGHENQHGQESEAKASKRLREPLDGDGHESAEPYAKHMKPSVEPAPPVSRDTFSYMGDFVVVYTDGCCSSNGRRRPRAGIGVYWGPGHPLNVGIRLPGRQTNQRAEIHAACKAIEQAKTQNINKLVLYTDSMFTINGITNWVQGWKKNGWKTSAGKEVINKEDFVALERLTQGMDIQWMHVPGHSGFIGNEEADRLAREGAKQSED
The experiment in a line: RNase H activity on fluorescent RNA/DNA hybrid, human RNase H. The format is biochemical.

Experiment [4] concerns the target HIV-2 RT-associated RNase H (Human immunodeficiency virus type 2 subtype A, UniProt P04584). The experiment in a line: RNase H activity on fluorescent RNA/DNA hybrid, HIV-2 RT. The format is biochemical. As to conditions: for IC50 HIV-2 RT: RNase H activity, triplicate assays. The essentials:
as §1

The target in experiment [5] is 12mer RNA/DNA hybrid. Kind of experiment: Surface plasmon resonance binding to immobilized RNA/DNA hybrid. Particulars: SPR; for binding to RNA/DNA hybrid substrate: concentration range of 50 nM–10 mM.
Experiment [6] has as its system HIV-1 infection. The experiment in a line: Cellular models of HIV-1 infection. The format is cell-based.
Experiment [7] addresses HIV-2 RT DNA polymerase (Human immunodeficiency virus type 2 subtype A, UniProt P04584). Kind of experiment: DNA polymerase activity of HIV-2 RT. As to conditions: 50 μM. In kind it is biochemical.
The target in experiment [8] is HIV-1 RT RNase H activity (Human immunodeficiency virus type 1 group M subtype B, UniProt P04585). Kind of experiment: HIV-1 RT-catalyzed polypurine tract. The format is biochemical. Particulars: single concentration of 50 μM. The essentials: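 Recombinant wild-type p66/p51 HIV-1 RT was expressed in E. coli. The substrate was a 5′[32P]-labeled HIV-1 PPT RNA primer, extended at its 3′ end by five deoxynucleotides, hybridized to its DNA complement. Test compound was diluted from a 20 mM DMSO stock into reaction buffer and tested at 50 μM. Controls were no inhibitor and DMSO alone. PPT hydrolysis products were assessed qualitatively.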

For experiment [9], the target named is HIV-1 RT DNA polymerase (Human immunodeficiency virus type 1 group M subtype B, UniProt P04585). The experiment in a line: DNA-dependent DNA polymerase activity of HIV-1 RT. The format is biochemical. Particulars: single concentration of 50 μM.

Values joined by “and” are separate entries in the source; they are usually repeats but may differ in a detail not shown here. Identical values can stand only once. “Also recorded” adds a separate entry of the source.

HIV-2 RT-associated RNase H, sequence (P04584 613-1171 limits assumed): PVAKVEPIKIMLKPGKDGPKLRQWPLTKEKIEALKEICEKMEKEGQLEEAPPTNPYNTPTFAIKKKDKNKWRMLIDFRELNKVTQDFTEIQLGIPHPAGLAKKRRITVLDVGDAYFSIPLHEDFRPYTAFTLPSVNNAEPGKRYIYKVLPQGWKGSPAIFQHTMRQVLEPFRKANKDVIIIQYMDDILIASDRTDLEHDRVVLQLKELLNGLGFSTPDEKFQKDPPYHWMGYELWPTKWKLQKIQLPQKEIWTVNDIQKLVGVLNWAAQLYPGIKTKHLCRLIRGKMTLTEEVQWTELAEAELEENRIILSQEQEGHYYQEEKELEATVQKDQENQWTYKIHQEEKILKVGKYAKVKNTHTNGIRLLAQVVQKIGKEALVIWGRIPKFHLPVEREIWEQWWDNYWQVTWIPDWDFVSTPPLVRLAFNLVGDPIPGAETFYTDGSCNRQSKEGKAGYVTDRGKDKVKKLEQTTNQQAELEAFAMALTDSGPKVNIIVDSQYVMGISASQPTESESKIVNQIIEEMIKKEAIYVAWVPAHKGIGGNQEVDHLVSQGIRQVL
HIV-2 RT-associated RNase H, sequence (P04584 613-1051 partner limits assumed): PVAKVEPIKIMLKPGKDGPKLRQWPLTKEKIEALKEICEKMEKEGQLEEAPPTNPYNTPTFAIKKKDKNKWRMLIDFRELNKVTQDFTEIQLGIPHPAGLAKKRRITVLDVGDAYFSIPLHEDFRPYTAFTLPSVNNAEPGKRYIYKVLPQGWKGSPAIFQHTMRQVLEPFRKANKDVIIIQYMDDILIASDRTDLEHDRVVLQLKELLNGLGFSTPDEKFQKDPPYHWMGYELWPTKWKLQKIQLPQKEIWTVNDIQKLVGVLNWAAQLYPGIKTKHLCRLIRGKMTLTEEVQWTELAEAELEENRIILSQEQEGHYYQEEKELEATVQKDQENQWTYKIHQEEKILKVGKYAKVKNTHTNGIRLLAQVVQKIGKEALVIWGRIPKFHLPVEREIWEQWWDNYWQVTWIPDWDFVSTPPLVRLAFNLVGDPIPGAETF
HIV-2 RT DNA polymerase, sequence (P04584 613-1171 limits assumed): as the sequence (P04584 613-1171 limits assumed) above
HIV-2 RT DNA polymerase, sequence (P04584 613-1051 partner limits assumed): as the sequence (P04584 613-1051 partner limits assumed) above

For `CC(C)=CCc1ccc(=O)c(O)cc1C(C)C` [Nootkatin, 2-hydroxy-5-(3-methyl-2-butenyl)-4-(1-methylethyl)-2,4,6-cycloheptatrien-1-one], the IC50 in experiment [1] was over 100 µM; in [2] (triplicate assays), over 100 µM; in [3], 25 µM; in experiment [4], over 100 µM.

With `O=c1cccccc1O` [Tropolone, 2-hydroxy-2,4,6-cycloheptatrien-1-one], the IC50 in experiment [1] is over 100 µM; in experiment [2] (triplicate assays) it was over 100 µM; in experiment [3] it was 3 µM; in [4], over 100 µM.

For the molecule `CC[n+]1c(-c2ccccc2)c2cc(N)ccc2c2ccc(N)cc21` [ethidium bromide, reference compound], the Kd in experiment [5] (read-out: Kd for intercalation into RNA/DNA hybrid, 25°C) is about 1.5 µM.

As for `CC(C)c1ccccc(=O)c1O` [α-Thujaplicin, 2-hydroxy-3-(1-methylethyl)-2,4,6-cycloheptatrien-1-one], the 50% inhibitory concentration (IC50) in [1] was 50 µM; in [2] (triplicate assays) it was over 100 µM; in [3], 12 µM; in experiment [4] it was 33 µM. Besides, the “binding to RNA/DNA hybrid substrate” value in experiment [5] is on record as “do not bind”.

`CC(C)c1cccc(=O)c(O)c1` [β-Thujaplicin, 2-hydroxy-4-(1-methylethyl)-2,4,6-cycloheptatrien-1-one]: in [1], the IC50 was over 100 µM and the “IC50 HIV-1 RT” value is “completely inactive”. For the same molecule, the “binding to RNA/DNA hybrid substrate” value in experiment [5] is given as “do not bind”. In addition, in [2] (triplicate assays), the IC50 is over 100 µM and the “IC50 E.c. Rnase H” value was “completely inactive”. The molecule further displayed an IC50 in experiment [3] of over 100 µM. Moreover, the “IC50 Hu Rnase H” value in experiment [3] (triplicate assays) was “completely inactive”. Moreover, in experiment [4], the IC50 was over 100 µM and the “IC50 HIV-2 RT” value is “completely inactive”.

For the molecule `CC(C)c1ccc(O)c(=O)c(O)c1` [β-Thujaplicinol, 2,7-dihydroxy-4-1(methylethyl)-2,4,6-cycloheptatrien-1-one], the affinity in experiment [1], expressed as Ki, was 0.2 ± 0.07 µM. Further, the IC50 in experiment [1] is 0.2 µM and 0.21 µM; in [2] (triplicate assays) it was ~50 µM and 50 µM; in [4], 0.77 µM. Also, the “mode of inhibition of HIV-1 RT/RNase H” value in [1] (non-linear fitting) was “mixed-type inhibition”. The “binding to RNA/DNA hybrid substrate” value in experiment [5] was “do not bind”. The “E.coli RNase H less sensitive than HIV-1 RNase H” value in experiment [2] is about 250 fold. Also, the “activity in cellular models of HIV-1 infection” value in experiment [6] is “inactive”. Further, in experiment [7], the “inhibition of DNA polymerase activity of HIV-2 RT” value was “without affecting; also recorded: unaffected”. Besides, the “inhibition of PPT processing” value in [8] was “almost complete inhibition”. Further, in [9], the “inhibition of DNA-dependent DNA polymerase activity of HIV-1 RT” value is listed as “failed to inhibit; also recorded: without affecting; also recorded: do not inhibit; also recorded: unaffected”.

`CC(C)c1ccc(O)c(=O)cc1` [γ-Thujaplicin, 2-hydroxy-5-1(methylethyl)-2,4,6-cycloheptatrien-1-one]: the IC50 in experiment [1] was over 100 µM; in experiment [2] (triplicate assays), over 100 µM; in experiment [3] it was 2 µM; in experiment [4], over 100 µM. Further, the “IC50 HIV-1 RT” value in experiment [1] is given as “failed to inhibit”. The “IC50 HIV-2 RT” value in experiment [4] was “failed to inhibit”.
